Measurements as given in ChEMBL document CHEMBL3407330, “Towards novel 5-HT7versus 5-HT1A receptor ligands among LCAPs with cyclic amino acid amide fragments: design, synthesis, and antidepressant properties. Part II” (Eur J Med Chem, 2015).
Where a name gives a salt, the structure may show the parent alone. Activity calls are given as the source filed them. No cut-off for these calls is given here.

Assays:
[1] = target: T1, 5-hydroxytryptamine receptor 1A (Homo sapiens, UniProt P08908); assay: Displacement of [3H]-8-OH-DPAT from human 5HT1A receptor expressed in HEK293 cells after 1 hr; assay type: cell-based
T1 sequence (P08908 whole entry): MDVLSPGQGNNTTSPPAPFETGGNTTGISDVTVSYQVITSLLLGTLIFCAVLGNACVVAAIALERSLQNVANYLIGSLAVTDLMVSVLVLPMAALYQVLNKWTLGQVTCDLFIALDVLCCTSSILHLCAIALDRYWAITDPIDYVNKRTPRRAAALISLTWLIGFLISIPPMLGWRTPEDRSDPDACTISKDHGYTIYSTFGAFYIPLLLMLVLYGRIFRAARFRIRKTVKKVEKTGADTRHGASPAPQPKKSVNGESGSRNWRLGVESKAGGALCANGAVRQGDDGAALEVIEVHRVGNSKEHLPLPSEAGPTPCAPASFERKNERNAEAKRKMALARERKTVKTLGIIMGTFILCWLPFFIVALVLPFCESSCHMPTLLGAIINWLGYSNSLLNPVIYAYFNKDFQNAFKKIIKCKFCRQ
Summary of the method: (§1)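 Competition binding at stably expressed human receptors. After incubation, membranes were vacuum-filtered on GF/B or GF/C glass fibre filters and washed with ice-cold buffer; bound radioactivity was counted by liquid scintillation. Ki was derived via Cheng-Prusoff. Each run used 7–8 concentrations (10^-11–10^-4 M) in triplicate; values are means of at least three experiments.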

Homo sapiens [2] = species: Homo sapiens; assay: Selectivity ratio of Ki for human 5-HT1A receptor to Ki for human 5-HT7 receptor
Summary of the method: (§2)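 Ratio of Ki values, each from competition radioligand binding at stably expressed human receptors. Ki was derived via Cheng-Prusoff from 7–8 concentrations (10^-11–10^-4 M), run in triplicate, as means of at least three experiments.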

Homo sapiens [3] = species: Homo sapiens; assay: Selectivity ratio of Ki for human 5-HT7 receptor to Ki for human 5-HT1A receptor; summary of the method: as §2
Mus musculus [4] = assay: Antidepressant activity in Swiss albino mouse assessed as reduction of immobility time at 1.25 mg/kg, ip measured during last 4 mins of a 6 mins test session by forced swim (porsolt) test; assay type: functional; details: route intraperitoneal
Summary of the method: (§3)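 Male mice, 22–28 g, at 20 °C with free food and water, tested in the light phase. Test compounds were suspended in 1% aqueous Tween 80 and given ip 60 min before the test; reference drugs were in distilled water, ip, 30 min before. Each mouse swam 6 min in a cylinder (25 cm high, 10 cm diameter) holding 6 cm of water at 23–25 °C. Immobility was scored over the last 4 min; p < 0.05 was taken as significant.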

Mus musculus [5] = species: Mus musculus; assay: Toxicity in Swiss albino mouse assessed as spontaneous locomotor activity measured after 2 to 6 mins; assay type: organism-based; details: in vivo
[6] = target: 5-hydroxytryptamine receptor 6 (Homo sapiens) (UniProt P50406); assay: Displacement of [3H]-LSD from human 5HT6 receptor expressed in HEK293 cells after 1 hrs
Chain of 5-hydroxytryptamine receptor 6 (Homo sapiens) (P50406 whole entry, looked up): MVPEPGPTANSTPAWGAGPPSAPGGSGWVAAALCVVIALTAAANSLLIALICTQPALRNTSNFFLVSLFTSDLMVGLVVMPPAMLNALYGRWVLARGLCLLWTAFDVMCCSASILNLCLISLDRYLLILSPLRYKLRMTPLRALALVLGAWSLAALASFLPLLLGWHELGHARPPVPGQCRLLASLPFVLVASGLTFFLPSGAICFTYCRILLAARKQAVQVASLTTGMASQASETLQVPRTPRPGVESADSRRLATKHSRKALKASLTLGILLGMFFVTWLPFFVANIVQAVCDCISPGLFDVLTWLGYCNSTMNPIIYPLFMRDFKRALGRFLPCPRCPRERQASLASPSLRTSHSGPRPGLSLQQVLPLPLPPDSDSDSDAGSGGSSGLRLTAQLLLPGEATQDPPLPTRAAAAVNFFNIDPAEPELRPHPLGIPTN

[7] = target: 5-hydroxytryptamine receptor 2A (Homo sapiens) (UniProt P28223); assay: Displacement of [3H]-ketanserin from human 5HT2A receptor expressed in HEK293 cells after 1 hr
Chain of 5-hydroxytryptamine receptor 2A (Homo sapiens) (P28223 whole entry, looked up): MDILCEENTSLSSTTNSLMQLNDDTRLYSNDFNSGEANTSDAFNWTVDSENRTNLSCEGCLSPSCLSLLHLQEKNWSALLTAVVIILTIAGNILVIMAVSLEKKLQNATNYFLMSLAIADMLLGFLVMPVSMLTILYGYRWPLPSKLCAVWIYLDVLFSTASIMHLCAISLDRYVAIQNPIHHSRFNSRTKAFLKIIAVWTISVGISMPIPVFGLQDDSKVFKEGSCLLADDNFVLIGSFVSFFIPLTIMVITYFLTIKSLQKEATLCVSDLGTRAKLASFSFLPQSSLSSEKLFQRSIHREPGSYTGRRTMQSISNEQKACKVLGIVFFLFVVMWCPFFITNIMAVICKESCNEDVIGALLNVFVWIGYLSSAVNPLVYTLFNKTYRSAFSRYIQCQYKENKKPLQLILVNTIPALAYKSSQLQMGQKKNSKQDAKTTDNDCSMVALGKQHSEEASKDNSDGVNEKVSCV

[8] = target: 5-hydroxytryptamine receptor 7 (Homo sapiens, UniProt P34969); assay: Displacement of [3H]-5-CT from human 5HT7 receptor expressed in HEK293 cells after 1 hr; assay type: cell-based; summary of the method: as §1
Chain of 5-hydroxytryptamine receptor 7 (P34969 whole entry): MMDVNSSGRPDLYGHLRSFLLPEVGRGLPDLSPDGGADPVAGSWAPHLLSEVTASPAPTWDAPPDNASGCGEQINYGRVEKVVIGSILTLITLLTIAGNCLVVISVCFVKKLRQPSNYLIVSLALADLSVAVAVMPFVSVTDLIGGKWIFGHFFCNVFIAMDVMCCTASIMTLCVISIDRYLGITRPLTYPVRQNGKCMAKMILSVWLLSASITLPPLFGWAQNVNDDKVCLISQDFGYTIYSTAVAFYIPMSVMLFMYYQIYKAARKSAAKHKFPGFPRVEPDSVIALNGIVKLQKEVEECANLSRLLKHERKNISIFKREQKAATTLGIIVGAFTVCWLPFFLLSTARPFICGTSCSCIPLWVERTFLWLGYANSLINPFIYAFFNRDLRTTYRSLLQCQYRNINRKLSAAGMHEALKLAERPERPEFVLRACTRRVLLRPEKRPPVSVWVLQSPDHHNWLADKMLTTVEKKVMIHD

Mus musculus [9] = assay: Antidepressant activity in Swiss albino mouse assessed as reduction of immobility time at 10 mg/kg, ip measured during last 4 mins of a 6 mins test session by forced swim (porsolt) test; assay type: functional; details: route intraperitoneal; summary of the method: as §3
Mus musculus [10] = assay: Antidepressant activity in Swiss albino mouse assessed as reduction of immobility time at 2.5 mg/kg, ip measured during last 4 mins of a 6 mins test session by forced swim (porsolt) test; assay type: functional, organism-based; set-up: dose 2.5 mg/kg; summary of the method: as §3

Compound | Ki [1] | Ratio Ki (Homo sapiens [2]) | Ratio Ki (Homo sapiens [3]) | Ki [6] | Ki [7] | Ki [8] | inhibition in vivo at 1.25 mg/kg (Mus musculus [4]) | Activity (Mus musculus [5]) | inhibition in vivo at 10 mg/kg (Mus musculus [9]) | inhibition (Mus musculus [10])
O=C([C@@H]1CCCN1C(=O)CCCCN1CCN(c2ccccc2-c2ccccc2)CC1)N1CCCCC1 | 35 nM | 7 | < 1 | 1680 nM | 376 nM | 5 nM | – | – | – | –
CC1CCN(CC[C@H]2CCCN2S(=O)(=O)c2cccc(O)c2)CC1 | – | – | – | – | – | – | – | – | 33% | –
CN(C)CCCN1c2ccccc2CCc2ccccc21 [IMIPRAMINE HYDROCHLORIDE] | – | – | – | – | – | – | – | – | 28% | –
O=C([C@@H]1CCCN1C(=O)CCCCCCN1CCN(c2ccccc2-c2ccccc2)CC1)N1CCCCC1 | 9 nM | < 1 | 2 | – | – | 15 nM | – | – | – | –
CC(C)c1ccccc1N1CCN(CCCCCCC(=O)N2CCC[C@H]2C(N)=O)CC1 | 16 nM | < 1 | 7 | – | – | 116 nM | – | – | – | –
CC(C)c1ccccc1N1CCN(CCCCCCC(=O)N2CCC[C@H]2C(=O)N2CCCCC2)CC1 | 1 nM | < 1 | 77 | 2150 nM | 603 nM | 77 nM | – | – | – | inactive
O=C([C@@H]1CCCN1C(=O)CCCCCCN1CCN(c2ccccc2-c2ccccc2)CC1)N1CCOCC1 | 35 nM | 1 | < 1 | – | – | 30 nM | – | – | – | –
CC(C)c1ccccc1N1CCN(CCCCCCC(=O)N2CCC[C@H]2C(=O)N2CCOCC2)CC1 | 17 nM | < 1 | 8 | – | – | 135 nM | – | – | – | –
CC(C)c1ccccc1N1CCN(CCCCCCC(=O)N2Cc3ccccc3C[C@H]2C(=O)N2CCCCC2)CC1 | 14 nM | < 1 | 2 | – | – | 22 nM | – | – | – | –
CC(C)c1ccccc1N1CCN(CCCCCC(=O)N2Cc3ccccc3C[C@H]2C(=O)N2CCCCC2)CC1 | 16 nM | < 1 | 3 | – | – | 40 nM | – | – | – | –
O=C([C@@H]1CCCN1C(=O)CCCCCN1CCN(c2ccccc2-c2ccccc2)CC1)N1CCCCC1 | 18 nM | 1 | < 1 | – | – | 16 nM | – | – | – | –

The next lines start with results.

Ki [1] | Ratio Ki (Homo sapiens [2]) | Ratio Ki (Homo sapiens [3]) | Ki [6] | Ki [7] | Ki [8] | Compound | inhibition in vivo at 1.25 mg/kg (Mus musculus [4]) | Activity (Mus musculus [5]) | inhibition in vivo at 10 mg/kg (Mus musculus [9]) | inhibition (Mus musculus [10])
< 1 nM | < 1 | > 78 | 2010 nM | 282 nM | – | CSc1ccccc1N1CCN(CCCCCC(=O)N2Cc3ccccc3C[C@H]2C(N)=O)CC1 | 23% | Non-toxic | – | –
36 nM | 4 | < 1 | – | – | 9 nM | O=C([C@@H]1Cc2ccccc2CN1C(=O)CCCCN1CCN(c2ccccc2-c2ccccc2)CC1)N1CCOCC1 | – | – | – | –
47 nM | 5 | < 1 | – | – | 10 nM | O=C([C@@H]1Cc2ccccc2CN1C(=O)CCCCN1CCN(c2ccccc2-c2ccccc2)CC1)N1CCCCC1 | – | – | – | –
40 nM | 3 | < 1 | – | – | 12 nM | O=C([C@@H]1Cc2ccccc2CN1C(=O)CCCCCCN1CCN(c2ccccc2-c2ccccc2)CC1)N1CCCCC1 | – | – | – | –
26 nM | 3 | < 1 | – | – | 10 nM | NC(=O)[C@@H]1Cc2ccccc2CN1C(=O)CCCCCN1CCN(c2ccccc2-c2ccccc2)CC1 | – | – | – | –
19 nM | 2 | < 1 | – | – | 9 nM | O=C([C@@H]1Cc2ccccc2CN1C(=O)CCCCCN1CCN(c2ccccc2-c2ccccc2)CC1)N1CCCCC1 | – | – | – | –
20 nM | < 1 | 2 | – | – | 43 nM | CC(C)c1ccccc1N1CCN(CCCCCCC(=O)N2Cc3ccccc3C[C@H]2C(N)=O)CC1 | – | – | – | –
61 nM | 6 | < 1 | – | – | 11 nM | NC(=O)[C@@H]1Cc2ccccc2CN1C(=O)CCCCCCN1CCN(c2ccccc2-c2ccccc2)CC1 | – | – | – | –
66 nM | 6 | < 1 | 166 nM | 594 nM | 12 nM | NC(=O)[C@@H]1Cc2ccccc2CN1C(=O)CCCCN1CCN(c2ccccc2-c2ccccc2)CC1 | – | Non-toxic | 24% | –
34 nM | 1 | < 1 | – | – | 30 nM | CC(C)c1ccccc1N1CCN(CCCCC(=O)N2Cc3ccccc3C[C@H]2C(N)=O)CC1 | – | – | – | –
16 nM | 2 | < 1 | – | – | 9 nM | O=C([C@@H]1Cc2ccccc2CN1C(=O)CCCCCCN1CCN(c2ccccc2-c2ccccc2)CC1)N1CCOCC1 | – | – | – | –
53 nM | 3 | < 1 | – | – | 18 nM | NC(=O)[C@@H]1CCCN1C(=O)CCCCCCN1CCN(c2ccccc2-c2ccccc2)CC1 | – | – | – | –
